Laboratory results: ChEMBL document CHEMBL1123879, “Synthesis and antiarrhythmic activity of novel 3-alkyl-1-[omega-[4-[(alkylsulfonyl)amino]phenyl]-omega- hydroxyalkyl]-1H-imidazolium salts and related compounds” (J Med Chem, 1987)

How the values were obtained:
Canis familiaris [1] = assay: In vivo intraduodenal activity in mongrel dogs was assessed by % change in blood pressure (10 mg/kg administered intradermally); assay type: functional, Canis lupus familiaris, Artery; settings: in the assay text read “intraduodenally” for “intradermally”
Method in brief: (§1)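 Healthy dogs (8–20 kg) of either sex, pentobarbital 30 mg/kg iv, ventilated, temperature held at 36 ± 0.5 °C. Compound given intraduodenally as suspension in 0.5% tragacanth. HR, BP and FRP measured at 45 min postdose; second dose if FRP/conduction change below 12%. Active dose means FRP change ≥ 12%; HR and BP given as % change, mean ± SEM.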

Canis familiaris [2] = organism: Canis familiaris; assay: Maximum observed change in FRP from control was determined on isolated canine ventricular muscle fibers at a concentration of 100 uM; assay type: functional, Canis lupus familiaris, Muscle tissue
Method in brief: (§2)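 Canine right ventricular papillary muscle strips superfused with O2/CO2-gassed saline at 36 ± 0.5 °C. Bipolar electrogram recording. Stimulated at 4× diastolic threshold (2 ms pulses), equilibrated 60 min. FRP measured at 1000 ms cycle length by S2 after every tenth S1 at shortening intervals. Cumulative concentrations; one compound per strip, with vehicle controls. Readout is concentration giving a 20% FRP change, or maximal change; log mean with 90% CI when n > 2.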

Canis familiaris [3] = organism: Canis familiaris; assay: Concentration that causes 20% increase in ADP95 (action potential duration at 95% repolarization) was determined on isolated canine cardiac Purkinje fibers; assay type: functional, Canis lupus familiaris, Purkinje fiber
Method in brief: (§3)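 Canine cardiac Purkinje fibres in gassed physiological saline (95% O2–5% CO2, pH 7.35–7.40) at 36 ± 0.5 °C. Paced at 1.0 Hz with 2 ms pulses at twice diastolic threshold. Intracellular microelectrode recording after up to 1 h of stabilisation; 30 min exposure per concentration; one compound per fibre, with vehicle controls. Readout is concentration giving a 20% change in APD95, or maximal APD95 change; log mean with 90% CI when n > 2.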

Canis familiaris [4] = assay: In vivo intraduodenal activity in mongrel dogs was assessed by % change in heart rate (10 mg/kg administered intradermally); assay type: functional, Canis lupus familiaris; settings: in the assay text read “intraduodenally” for “intradermally”; method in brief: as §1
Canis familiaris [5] = organism: Canis familiaris; assay: Maximum observed change in FRP from control was determined in isolated canine ventricular muscle fibers at a concentration of 10 uM; assay type: functional, Canis lupus familiaris, Muscle tissue; method in brief: as §2
Canis familiaris [6] = organism: Canis familiaris; assay: Concentration that causes 20% increase in functional refractory period (FRP) was determined on isolated canine ventricular muscle fibers; set-up: species or system Canis lupus familiaris, Muscle tissue; method in brief: as §2
Canis familiaris [7] = assay: In vivo antiarrhythmic efficacy in a programmed electrical stimulation (PES) model of mongrel dogs reported as number of animals effective at dose range of 0.3-30 mg/kg.; assay type: functional, Canis lupus familiaris, Heart
Method in brief: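 Mongrel dogs (8–17 kg) with two-stage LAD occlusion 24 h earlier, anesthetized with thiopental 15 mg/kg and ventilated; open chest. PES induces SVT/VF; two control arrhythmias 30 min apart. Compound given as 10-min iv infusion, PES repeated 20 min later, dose escalated while still inducible; noninducibility counts as effective. HR and BP reported as % change at effective dose, mean ± SEM.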

Canis familiaris [8] = organism: Canis familiaris; assay: Maximum observed change in ADP95 from control value was determined in isolated canine cardiac uM; assay type: functional, Canis lupus familiaris; method in brief: as §3
Canis familiaris [9] = organism: Canis familiaris; assay: Maximum observed change in FRP from control was determined in isolated canine ventricular muscle fibers at a concentration of 100 uM; assay type: functional, Canis lupus familiaris, Muscle tissue; method in brief: as §2
Canis familiaris [10] = organism: Canis familiaris; assay: Concentration that causes 20% increase in functional refractory period (FRP) was determined on isolated canine ventricular muscle fibers; NR = never reached; settings: Canis lupus familiaris; Muscle tissue; method in brief: as §2
Canis familiaris [11] = assay: In vivo intraduodenal activity in mongrel dogs was assessed by percent change in heart rate at active dose of 30 mg/kg, administered intradermally; assay type: functional, Canis lupus familiaris; settings: in the assay text read “intraduodenally” for “intradermally”; method in brief: as §1
Canis familiaris [12] = organism: Canis familiaris; assay: Concentration that causes 20% increase in ADP95 (action potential duration at 95% repolarization) was determined on isolated canine cardiac Purkinje fibers (0.01-10 uM concentration range); assay type: functional, Canis lupus familiaris, Purkinje fiber; method in brief: as §3
Canis familiaris [13] = assay: In vivo intraduodenal activity in mongrel dogs was assessed by percent change in blood pressure at active dose of 30 mg/kg, administered intradermally; assay type: functional, Canis lupus familiaris, Artery; settings: in the assay text read “intraduodenally” for “intradermally”; method in brief: as §1

Cc1n(CC(O)c2ccc(NS(C)(=O)=O)cc2)cc[n+]1C.[Cl-] (stereo not given)
Blood pressure (Canis familiaris [1]): 3%
Max delta FRP (Canis familiaris [2]): 56%
Activity (Canis familiaris [3]): 0.8 µM
Heart rate (Canis familiaris [4]): -20%
Max delta FRP (Canis familiaris [5]): 44%
Activity (Canis familiaris [6]): 0.2 µM
No. effective (Canis familiaris [7]): 0
Max delta APD95 (Canis familiaris [8]): 51%

C[n+]1ccn(CC(=O)c2ccc(NS(C)(=O)=O)cc2)c1.[Cl-]
Max delta FRP (Canis familiaris [9]): 15%
Activity (Canis familiaris [10]): Not recorded
Heart rate (Canis familiaris [11]): -19%
Activity (Canis familiaris [12]): 2.3 µM
Blood pressure (Canis familiaris [13]): 3%
No. effective (Canis familiaris [7]): 0
Max delta APD95 (Canis familiaris [8]): 38%
